The conditions of data set [1]: used as correction in blood contamination formula; cited from earlier work.
For data set [2] the following is noted: study did not use labelled OT; cited from earlier work.
The conditions of data set [3]: statement in discussion, no reference given; cited from earlier work.
Data set [4] is described as follows: d5 OT pharmacokinetics in plasma and CSF after IN and IV administration. In kind it is in vivo, rhesus monkeys (Macaca Mulatta). The note with it: for Drug targeting efficiency percentage (DTE%), single monkey: 80 IU d5 OT IN vs IV, AUC0-60 min, individual monkey. The procedure, abridged: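 Rhesus monkeys sedated IM: ketamine (10 mg/kg), dexdomitor (0.01 mg/kg), glycopyrrolate 0.01 mg/kg i.m.; 80 IU deuterated test compound given IN or IV (1 mL normal saline, leg vein), IN saline control, counterbalanced weekly sessions. Blood and CSF drawn pre-dose and 10–60 min. Samples acetonitrile-precipitated, SPE-cleaned at pH 3.0, LC-MS/MS. Non-compartmental AUC0–60, Cmax, Tmax; bioavailability and DTE from AUC ratios.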

With `CC[C@H](C)[C@@H]1NC(=O)[C@H](Cc2ccc(O)cc2)NC(=O)[C@@H](N)CSSC[C@@H](C(=O)N2CCC[C@H]2C(=O)N[C@@H](CC(C)C)C(=O)NCC(N)=O)NC(=O)[C@H](CC(N)=O)NC(=O)[C@H](CCC(N)=O)NC1=O` [OT, Oxytocin], the “Fraction of OT that is not protein bound” value in data set [1] is listed as 0.7. In addition, the “Fraction of OT crossing the BBB” value in data set [2] is given as “~ .002%”.

Consider atosiban, for which the “Passage of the BBB” value in data set [3] was “does not pass the BBB”.

As to d5-oxytocin [d5 OT], the figures for the “Drug targeting efficiency percentage (DTE%), single monkey” value in data set [4] (first of 4 values listed), in data set [4] (second of 4 values listed) and in data set [4] (third of 4 values listed) were 33.6%, 50.5% and 154.6%, respectively. Also, the “Bioavailability post IN administration for plasma and CSF” value in data set [4] (100 x (AUC IN/AUC IV), 80 IU d5 OT, plasma and CSF, values only in words) was “similar, albeit low”.

The values above are taken from article PMC5862033 (Molecular psychiatry, 2017).
